Assay results as given in ChEMBL document CHEMBL4138251, “Iodine-Promoted Aromatization of p-Menthane-Type Phytocannabinoids” (J Nat Prod, 2018).

Tests used:
[1] = target: T1, Transient receptor potential cation channel subfamily V member 2 (Rattus norvegicus, UniProt Q9WUD2); assay: Agonist activity at recombinant rat TRPV2 expressed in HEK293 cells assessed as increase in intracellular calcium level by Fluo4-AM probe based fluorescence assay; assay type: cell-based
T1 sequence (Q9WUD2 whole entry): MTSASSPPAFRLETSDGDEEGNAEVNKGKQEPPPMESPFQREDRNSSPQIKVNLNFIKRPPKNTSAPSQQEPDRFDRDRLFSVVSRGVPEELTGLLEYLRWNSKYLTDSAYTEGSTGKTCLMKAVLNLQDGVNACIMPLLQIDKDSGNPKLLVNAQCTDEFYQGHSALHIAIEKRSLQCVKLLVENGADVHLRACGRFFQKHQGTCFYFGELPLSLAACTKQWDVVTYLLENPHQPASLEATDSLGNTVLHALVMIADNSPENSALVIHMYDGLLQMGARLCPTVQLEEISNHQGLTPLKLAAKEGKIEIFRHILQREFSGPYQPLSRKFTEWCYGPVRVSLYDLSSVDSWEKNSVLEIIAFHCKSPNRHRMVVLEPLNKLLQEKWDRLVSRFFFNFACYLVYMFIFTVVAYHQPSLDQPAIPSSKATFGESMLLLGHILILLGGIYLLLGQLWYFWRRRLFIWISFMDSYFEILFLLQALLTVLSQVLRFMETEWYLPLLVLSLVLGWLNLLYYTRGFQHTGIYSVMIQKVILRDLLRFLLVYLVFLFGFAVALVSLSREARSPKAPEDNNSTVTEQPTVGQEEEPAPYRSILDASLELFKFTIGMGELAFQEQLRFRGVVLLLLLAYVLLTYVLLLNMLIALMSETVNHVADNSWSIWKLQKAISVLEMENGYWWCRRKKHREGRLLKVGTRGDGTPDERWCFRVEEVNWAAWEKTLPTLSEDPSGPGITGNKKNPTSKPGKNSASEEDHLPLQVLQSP
Outline: (§1)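 HEK-293 cells stably expressing the channel, selected with G-418 (600 μg mL−1) and grown in MEM with 10% FBS and 2 mM glutamine at 37 °C, 5% CO2. Cells were loaded 1 h at room temperature in the dark with Fluo-4 AM (4 μM). Cells were washed and suspended in Tyrode's buffer pH 7.4, and fluorescence was read at 25 °C (ex 488/em 516 nm).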

[2] = target: Transient receptor potential cation channel subfamily A member 1 (Rattus norvegicus, UniProt Q6RI86); assay: Agonist activity at recombinant rat TRPA1 expressed in HEK293 cells assessed as increase in intracellular calcium level by Fluo4-AM probe based fluorescence assay; assay type: cell-based; outline: as §1
[3] = target: Transient receptor potential cation channel subfamily V member 4 (Rattus norvegicus, UniProt Q9ERZ8); assay: Agonist activity at recombinant rat TRPV4 expressed in HEK293 cells assessed as increase in intracellular calcium level by Fluo4-AM probe based fluorescence assay; assay type: cell-based; outline: as §1
Cannabinoid receptor 2 = Cannabinoid receptor 2 (Homo sapiens, UniProt P34972); assay: Displacement of 3H-CP-55940 from recombinant full length human CB2 receptor expressed in HEK293 cell membranes after 90 mins by topcount scintillation counting analysis
[4] = target: T2, Transient receptor potential cation channel, subfamily V, member 3 (Rattus norvegicus, UniProt E9PU00); assay: Agonist activity at recombinant rat TRPV3 expressed in HEK293 cells assessed as increase in intracellular calcium level by Fluo4-AM probe based fluorescence assay; assay type: cell-based; outline: as §1
T2 sequence (E9PU00 whole entry): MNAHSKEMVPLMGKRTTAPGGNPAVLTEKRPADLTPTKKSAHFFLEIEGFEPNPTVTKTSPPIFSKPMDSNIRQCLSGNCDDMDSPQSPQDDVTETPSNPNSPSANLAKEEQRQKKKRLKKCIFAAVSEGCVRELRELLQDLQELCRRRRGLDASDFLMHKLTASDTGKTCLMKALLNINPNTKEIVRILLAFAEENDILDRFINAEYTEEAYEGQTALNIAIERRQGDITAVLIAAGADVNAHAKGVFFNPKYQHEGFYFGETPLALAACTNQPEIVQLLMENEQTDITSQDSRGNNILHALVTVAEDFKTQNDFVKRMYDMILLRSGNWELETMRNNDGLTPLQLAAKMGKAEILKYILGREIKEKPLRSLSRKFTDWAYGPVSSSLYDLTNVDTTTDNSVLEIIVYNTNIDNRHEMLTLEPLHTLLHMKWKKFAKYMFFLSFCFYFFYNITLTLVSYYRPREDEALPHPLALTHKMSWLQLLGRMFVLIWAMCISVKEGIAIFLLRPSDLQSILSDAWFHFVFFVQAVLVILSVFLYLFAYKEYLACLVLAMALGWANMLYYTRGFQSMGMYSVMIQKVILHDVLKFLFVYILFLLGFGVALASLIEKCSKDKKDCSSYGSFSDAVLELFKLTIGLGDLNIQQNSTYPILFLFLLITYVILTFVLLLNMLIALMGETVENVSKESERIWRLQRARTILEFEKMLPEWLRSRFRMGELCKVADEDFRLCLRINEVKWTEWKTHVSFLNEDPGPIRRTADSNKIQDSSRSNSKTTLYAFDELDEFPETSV

[5] = target: Transient receptor potential cation channel subfamily M member 8 (Rattus norvegicus, UniProt Q8R455); assay: Antagonist activity at recombinant rat TRPM8 expressed in HEK293 cells assessed as inhibition of icilin-induced intracellular calcium level incubated for 5 mins followed by agonist stimulation by Fluo4-AM probe based fluorescence assay; assay type: cell-based
Outline: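 Rat TRPM8 HEK-293 cells were loaded with Fluo-4 AM and suspended in Tyrode's buffer pH 7.4. Compound was added 5 min before icilin (0.25 μM), and [Ca2+]i was read at 22 °C on a Peltier system. IC50 for half-maximal inhibition of the agonist response was taken from sigmoidal fits.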

Cannabinoid receptor 1 = Cannabinoid receptor 1 (Homo sapiens, UniProt P21554); assay: Displacement of 3H-CP-55940 from recombinant full length human CB1 receptor expressed in HEK293 cell membranes after 90 mins by topcount scintillation counting analysis
[6] = target: Transient receptor potential cation channel subfamily V member 1 (Homo sapiens, UniProt Q8NER1); assay: Agonist activity at human TRPV1 expressed in HEK293 cells assessed as increase in intracellular calcium level by Fluo4-AM probe based fluorescence assay; assay type: cell-based; outline: as §1
Chain of Transient receptor potential cation channel subfamily V member 1 (Q8NER1 whole entry): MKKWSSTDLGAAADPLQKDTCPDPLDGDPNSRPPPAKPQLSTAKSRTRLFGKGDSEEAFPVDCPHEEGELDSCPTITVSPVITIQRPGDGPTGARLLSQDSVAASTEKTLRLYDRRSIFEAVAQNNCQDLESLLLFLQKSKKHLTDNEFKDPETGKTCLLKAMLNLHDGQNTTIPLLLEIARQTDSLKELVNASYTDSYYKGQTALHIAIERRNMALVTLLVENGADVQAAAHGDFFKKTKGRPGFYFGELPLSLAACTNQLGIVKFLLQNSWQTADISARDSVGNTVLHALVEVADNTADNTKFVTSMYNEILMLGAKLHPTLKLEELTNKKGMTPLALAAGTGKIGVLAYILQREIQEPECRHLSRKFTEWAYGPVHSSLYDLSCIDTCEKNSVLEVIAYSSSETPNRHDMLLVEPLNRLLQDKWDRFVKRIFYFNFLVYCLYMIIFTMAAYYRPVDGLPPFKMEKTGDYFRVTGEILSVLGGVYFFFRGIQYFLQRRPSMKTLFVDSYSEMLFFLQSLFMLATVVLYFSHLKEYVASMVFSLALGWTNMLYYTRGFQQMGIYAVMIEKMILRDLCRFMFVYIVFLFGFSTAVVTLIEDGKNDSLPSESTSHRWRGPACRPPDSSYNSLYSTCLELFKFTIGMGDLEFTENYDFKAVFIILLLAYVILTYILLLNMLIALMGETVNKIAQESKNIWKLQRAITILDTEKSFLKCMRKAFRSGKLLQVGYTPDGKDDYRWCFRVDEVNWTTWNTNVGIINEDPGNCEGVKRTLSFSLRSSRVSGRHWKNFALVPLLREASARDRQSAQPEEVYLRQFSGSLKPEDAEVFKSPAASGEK

Chain of Transient receptor potential cation channel subfamily A member 1 (Q6RI86 whole entry): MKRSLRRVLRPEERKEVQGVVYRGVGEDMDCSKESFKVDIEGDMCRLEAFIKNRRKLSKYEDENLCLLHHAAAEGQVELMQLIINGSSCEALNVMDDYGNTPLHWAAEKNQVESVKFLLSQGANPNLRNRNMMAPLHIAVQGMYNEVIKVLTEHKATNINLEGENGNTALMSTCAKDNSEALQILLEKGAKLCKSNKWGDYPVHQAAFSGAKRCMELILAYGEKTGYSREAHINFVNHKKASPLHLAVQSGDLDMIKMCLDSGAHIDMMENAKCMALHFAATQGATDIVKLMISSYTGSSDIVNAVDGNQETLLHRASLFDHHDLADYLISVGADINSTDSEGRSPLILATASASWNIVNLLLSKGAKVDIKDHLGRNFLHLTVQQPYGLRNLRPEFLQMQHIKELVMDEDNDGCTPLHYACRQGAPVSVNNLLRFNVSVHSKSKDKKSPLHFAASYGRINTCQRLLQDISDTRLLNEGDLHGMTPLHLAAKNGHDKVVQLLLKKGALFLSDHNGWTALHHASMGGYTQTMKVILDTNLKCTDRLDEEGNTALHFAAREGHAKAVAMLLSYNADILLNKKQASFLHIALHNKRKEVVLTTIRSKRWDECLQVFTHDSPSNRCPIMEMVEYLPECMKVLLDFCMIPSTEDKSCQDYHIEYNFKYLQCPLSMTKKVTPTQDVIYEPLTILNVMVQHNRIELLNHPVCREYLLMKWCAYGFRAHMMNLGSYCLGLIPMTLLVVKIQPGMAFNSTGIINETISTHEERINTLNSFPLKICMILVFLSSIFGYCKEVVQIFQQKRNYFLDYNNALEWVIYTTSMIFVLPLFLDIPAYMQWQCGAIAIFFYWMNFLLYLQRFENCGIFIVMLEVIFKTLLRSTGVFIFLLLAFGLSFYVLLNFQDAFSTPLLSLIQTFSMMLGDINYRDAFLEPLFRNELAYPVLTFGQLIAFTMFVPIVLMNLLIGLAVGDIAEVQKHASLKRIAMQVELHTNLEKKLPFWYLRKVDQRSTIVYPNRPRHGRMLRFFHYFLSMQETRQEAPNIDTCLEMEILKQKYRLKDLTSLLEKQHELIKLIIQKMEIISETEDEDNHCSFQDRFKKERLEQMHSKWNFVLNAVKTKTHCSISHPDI
Chain of Cannabinoid receptor 2 (P34972 whole entry): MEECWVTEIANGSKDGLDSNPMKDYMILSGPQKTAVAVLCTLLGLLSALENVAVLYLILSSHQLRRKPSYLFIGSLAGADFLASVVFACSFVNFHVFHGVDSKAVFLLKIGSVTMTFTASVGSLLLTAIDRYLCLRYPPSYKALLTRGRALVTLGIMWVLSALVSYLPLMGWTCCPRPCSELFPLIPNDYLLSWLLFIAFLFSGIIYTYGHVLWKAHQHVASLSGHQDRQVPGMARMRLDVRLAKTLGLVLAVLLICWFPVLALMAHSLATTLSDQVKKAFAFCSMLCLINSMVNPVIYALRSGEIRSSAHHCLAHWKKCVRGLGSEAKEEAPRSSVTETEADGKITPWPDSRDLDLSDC
Chain of Transient receptor potential cation channel subfamily M member 8 (Q8R455 whole entry): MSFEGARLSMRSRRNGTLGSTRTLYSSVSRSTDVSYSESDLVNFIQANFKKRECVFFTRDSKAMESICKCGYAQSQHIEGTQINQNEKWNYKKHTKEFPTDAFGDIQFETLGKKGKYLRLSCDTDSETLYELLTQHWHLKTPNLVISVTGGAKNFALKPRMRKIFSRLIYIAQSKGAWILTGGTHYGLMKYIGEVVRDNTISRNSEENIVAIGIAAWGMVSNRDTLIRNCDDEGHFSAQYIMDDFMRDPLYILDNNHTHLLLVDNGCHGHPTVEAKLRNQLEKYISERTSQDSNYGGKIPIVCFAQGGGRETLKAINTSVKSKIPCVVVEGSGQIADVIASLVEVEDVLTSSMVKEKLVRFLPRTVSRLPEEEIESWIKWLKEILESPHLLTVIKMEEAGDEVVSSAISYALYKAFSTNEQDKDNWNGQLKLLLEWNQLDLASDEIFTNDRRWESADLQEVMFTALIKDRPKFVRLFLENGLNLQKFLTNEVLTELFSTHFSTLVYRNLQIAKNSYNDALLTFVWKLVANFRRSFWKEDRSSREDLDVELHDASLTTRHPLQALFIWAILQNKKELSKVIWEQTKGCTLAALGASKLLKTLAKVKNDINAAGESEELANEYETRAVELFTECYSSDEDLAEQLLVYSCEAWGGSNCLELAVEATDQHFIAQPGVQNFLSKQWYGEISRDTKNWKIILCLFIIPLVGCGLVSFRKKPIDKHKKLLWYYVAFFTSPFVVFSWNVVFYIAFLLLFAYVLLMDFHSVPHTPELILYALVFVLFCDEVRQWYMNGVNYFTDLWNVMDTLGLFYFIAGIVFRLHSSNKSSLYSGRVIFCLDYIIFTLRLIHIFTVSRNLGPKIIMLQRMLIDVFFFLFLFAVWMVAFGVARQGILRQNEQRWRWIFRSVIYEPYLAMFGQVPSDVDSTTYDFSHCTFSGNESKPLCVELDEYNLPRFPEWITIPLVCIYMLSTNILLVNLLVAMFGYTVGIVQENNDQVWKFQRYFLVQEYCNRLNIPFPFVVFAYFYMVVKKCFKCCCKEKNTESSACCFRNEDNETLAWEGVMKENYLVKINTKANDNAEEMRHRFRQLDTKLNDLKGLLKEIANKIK
Chain of Transient receptor potential cation channel subfamily V member 4 (Q9ERZ8 whole entry): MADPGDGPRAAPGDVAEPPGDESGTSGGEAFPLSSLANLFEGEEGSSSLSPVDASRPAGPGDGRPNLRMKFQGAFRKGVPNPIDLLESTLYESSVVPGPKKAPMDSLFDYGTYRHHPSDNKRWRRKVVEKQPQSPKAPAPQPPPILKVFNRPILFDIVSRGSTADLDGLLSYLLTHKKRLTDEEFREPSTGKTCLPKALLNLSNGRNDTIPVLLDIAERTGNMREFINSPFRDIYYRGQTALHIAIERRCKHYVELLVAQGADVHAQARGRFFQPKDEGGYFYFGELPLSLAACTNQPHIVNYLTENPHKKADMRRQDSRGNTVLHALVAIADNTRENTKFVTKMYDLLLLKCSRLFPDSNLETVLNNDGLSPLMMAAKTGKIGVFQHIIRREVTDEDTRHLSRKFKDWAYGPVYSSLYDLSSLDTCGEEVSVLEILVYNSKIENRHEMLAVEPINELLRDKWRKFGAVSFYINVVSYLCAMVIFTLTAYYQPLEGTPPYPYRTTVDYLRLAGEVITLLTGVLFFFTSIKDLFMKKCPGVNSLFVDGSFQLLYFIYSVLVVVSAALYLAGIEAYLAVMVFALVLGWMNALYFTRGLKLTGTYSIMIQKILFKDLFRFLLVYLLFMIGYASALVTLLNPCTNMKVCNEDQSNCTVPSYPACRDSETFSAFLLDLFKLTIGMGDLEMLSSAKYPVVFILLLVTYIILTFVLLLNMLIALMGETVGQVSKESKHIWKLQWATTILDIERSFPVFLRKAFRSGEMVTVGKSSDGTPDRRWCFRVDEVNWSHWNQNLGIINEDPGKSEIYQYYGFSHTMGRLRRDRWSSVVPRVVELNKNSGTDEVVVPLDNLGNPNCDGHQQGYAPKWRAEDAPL
Chain of Cannabinoid receptor 1 (P21554 whole entry): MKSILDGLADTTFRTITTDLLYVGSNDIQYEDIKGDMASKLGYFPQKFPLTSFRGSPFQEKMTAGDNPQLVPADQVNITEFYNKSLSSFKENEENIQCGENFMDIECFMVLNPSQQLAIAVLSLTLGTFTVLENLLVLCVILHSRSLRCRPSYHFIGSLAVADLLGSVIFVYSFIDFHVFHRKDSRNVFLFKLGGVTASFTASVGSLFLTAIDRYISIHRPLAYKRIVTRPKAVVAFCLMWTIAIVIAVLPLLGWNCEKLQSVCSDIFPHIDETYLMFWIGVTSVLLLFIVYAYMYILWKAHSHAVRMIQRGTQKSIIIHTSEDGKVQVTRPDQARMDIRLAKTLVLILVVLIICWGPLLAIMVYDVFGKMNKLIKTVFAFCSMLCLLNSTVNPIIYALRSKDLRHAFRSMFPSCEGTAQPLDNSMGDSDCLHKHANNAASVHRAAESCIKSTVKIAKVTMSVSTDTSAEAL

Row | SMILES | EC50 [1] | EC50 [2] | EC50 [3] | EC50 (Cannabinoid receptor 2) | EC50 [4] | IC50 [5] | EC50 (Cannabinoid receptor 1) | EC50 [6]
1 | CCCc1cc(O)c2c(c1)OC(C)(C)c1ccc(C)cc1-2 | 3.1 µM | 0.2 µM | 7.3 µM | 4.78 µM | 3.5 µM | 0.5 µM | 0.565 µM | 6.6 µM
2 | CCCCCc1cc(O)c2c(c1)OC(C)(C)c1ccc(C)cc1-2 [CANNABINOL] | 19 µM | 0.18 µM | 16.1 µM | 0.073 µM | 5.3 µM | 0.21 µM | 0.075 µM | 6.2 µM
